The list is not random: actives were taken first. Their share in the collection is about 1.7%.
F508del corr: CFTR F508del correction in bronchial cells; activity (quench increase), % at 7.58 µM; 350,000 tested, 0.36% active; CFBE cells, YFP halide quenching; stimulated with forskolin plus potentiator P3; % fluorescence drop versus neutral controls;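 active = mean added fluorescence quench of at least 8% versus neutral control, with both replicates also reaching 8%; inconclusive = only one of the mean or replicate conditions met; inactive = mean below 8% and not both replicates reaching 8%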;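 note: cells transiently co-express mutant CFTR-F508del with the halide-sensitive YFP; corrector assay measuring rescue of mutant channel to the surface after 24 h compound exposure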
rRNA inh HTS: selective bacterial rRNA inhibition in E. coli | E. coli WT GFP vs humanized-ribosome RFP mutants, fluorescence, 24 h; stronger effect = lower value; DMSO median 0, no signal -100 | GFP signal change (wild-type ribosome), % (concentration not given with the values) | 350,000 tested, 1.6% active;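 active = significant combined selectivity score with lowered wild-type GFP, culture density cut under 30%, mutant RFP and density less affected; inactive = any of these conditions unmet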
Cneo AK release: causes C. neoformans cell lysis. adenylate kinase release luminescence, 4 h; normalised: neutral wells 0, clomiphene wells 100. lysis activity, % at 15 µM. 360,000 tested, 0.2% active. AID 651654;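 active = mean lysis activity across replicates of at least 80%, whatever share of replicates individually reach that level; inactive = mean lysis activity below 80%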
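Assay system: log-phase C. neoformans yeast / Quantity: yeast cell density of 5 × 10^6 cells/mL / Medium: fresh YPD growth medium / Compound: single dose / Timing: static 4 h at 37 °C with compound, 1 h detection / Measured by: adenylate kinase release luminescence / Read-out: lysis from increased AK signal / Benchmarks: Clomiphene as positive lysis control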
CaV13 FRET inh: Primary screen for inhibitors of IQ motif and Ca2+-dependent inactivation inhibitor domain binding in CACNA1D, Förster resonance energy transfer in living cells, …; HEK cells, CFP/YFP FRET ICDI-IQ, plate reader, 10 min; percent FRET-ratio fall versus neutral wells; inhibition, % at 12.3 µM; 340,000 tested, 0.098% active;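 active = mean replicate inhibition of at least 30% and at least 1% of replicates passing that level; inconclusive = only one of the two criteria is met; inactive = neither criterion is met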;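 note: 0% = median of the neutral control wells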
HepG2 cytotox: cytotoxic compounds in HepG2 cells; activity change, negative = cytotoxicity, unspecified at 26 µM; shares compounds with rRNA inh HTS; 30 tested, under 10 active; HepG2 viability, ATP luminescence, 72 h;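 active = compounds whose fitted half-maximal signal-loss concentration is at most twice their highest valid dose; inconclusive = flat curve with 30 to 70% signal loss, or poor fit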
AID977621: wild-type E. coli growth inhibition versus H69 humanized strain – H69 mutant RFP, wild-type GFP, cherry-pick, dose response; fluorescence, 24 h; activity change, negative = inhibition at 50 µM; shares compounds with rRNA inh HTS; 1,900 tested, under 10 active;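 active = Wild-type ribosome reporter drop at least double the humanized mutant ribosome reporter drop, growth loss under a set limit; inconclusive = no clear call, values can overlap the other calls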;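 note: wild-type GFP and H69 mutant RFP strains grown together 50/50 in each well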
AID977628: growth of wild-type and h24-humanized E. coli strains – h24 mutant RFP vs wild-type GFP, cherry-pick, dose response; E. coli WT GFP strain growth, fluorescence, 24 h; shares compounds with rRNA inh HTS; AID 977628; 1,900 tested, under 10 active; activity change, negative = inhibition at 50 µM;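 active = compound lowering the normal-ribosome reporter at least twice as much as the humanized-ribosome reporter, growth loss under a set limit; inconclusive = no clear call, values can overlap the other calls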;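 note: wild-type GFP and h24 humanized RFP strains co-cultured 1 to 1 per well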
Active calls of the source: *; ? = inconclusive; . = no result given.

SMILES	F508del corr	rRNA inh HTS	Cneo AK release	CaV13 FRET inh	AID977621	AID977628	others
Cc1noc(C)c1NC(=O)Nc1ccc2c(c1)C(=O)N([C@@H](C)CO)C[C@H](C)[C@H](CN(C)C(=O)Nc1ccc3c(c1)OCO3)OCCCC[C@H](C)O2	-1	2	-1	.	.	?
C[C@H](CO)N1C[C@H](C)[C@@H](CN(C)Cc2ccc(C(F)(F)F)cc2)Oc2ccc(NS(=O)(=O)c3ccc(F)cc3)cc2C1=O	1	-1	7	.	.	.
CCCN1C[C@H](C)[C@H](OC)CN(C)C(=O)c2cc(NC(=O)c3cnccn3)ccc2OC[C@@H]1C	-3	0	-1	.	.	.
COc1ccc(CC(=O)Nc2cc(S(=O)(=O)Nc3ccc(OC)cc3)ccc2OC)cc1	-4	-18*	0	-3	-15	-17
C[C@@H]1CCCCO[C@@H](CN(C)C(=O)CCCN(C)C)[C@@H](C)CN([C@H](C)CO)C(=O)c2cc(NC(=O)Nc3cccc4ccccc34)ccc2O1	2	3	2	.	-1.8	?
CC(C)C#Cc1cnc2c(c1)C(=O)N([C@H](C)CO)C[C@@H](C)[C@H](CN(C)Cc1cncnc1)O2	1	2	10	.	.	.
Nc1ncncc1-c1ccc2ccccc2c1	2	-32*	-1	-18	-14	?
C[C@@H]1CCCCO[C@@H](CN(C)S(C)(=O)=O)[C@H](C)CN([C@H](C)CO)C(=O)c2cc(NC(=O)Nc3cccc4ccccc34)ccc2O1	0	-1	1	.	.	.
Cc1nn(CC(=O)c2ccc(Br)s2)c(C)c1[N+](=O)[O-]	-2	-21*	3	-2	5.2	-4.5
O=C(C1CCCCC1)N1[C@@H](CO)[C@@H](c2ccccc2)C12CN(Cc1ccc(F)cc1)C2	0	-5	.	.	.	.
COc1cccc(S(=O)(=O)N[C@@H]2CC[C@H](CC(=O)NCc3ccc(Cl)cc3)O[C@H]2CO)c1	0	-5	0	.	.	.
CSc1nc(N)nc(SC2C=CCCC2)c1C#N (stereo not drawn)	-3	-24*	-1	-8	.	?	HepG2 cytotox=23
Cc1cccc(C(=O)NCC(=O)OCC(=O)c2cc(C)n(CC3CCCO3)c2C)c1 (stereo not drawn)	-1	-6	.	2	.	.
Cc1ccc(NS(=O)(=O)c2ccc3c(c2)NC(=O)CCS3)c(Cl)c1	-1	-1	1	-3	.	.
C[C@@H]1CCCCO[C@@H](CN(C)C(=O)Nc2ccccc2)[C@H](C)CN([C@H](C)CO)C(=O)c2cc(NC(=O)CCC(F)(F)F)ccc2O1	0	-1	2	.	.	.
CC(C)(O)c1ccc2c(c1)CCC1C(C)(C(=O)O)CCCC21C (stereo not drawn)	-1	2	3	.	.	.
COC(=O)[C@H](Cc1ccccc1)NC(=O)N1CCN(c2ccc(F)cc2)CC1	0	-20*	-4	-5	.	.
O=C(COc1ccccc1)Nc1ccc2[nH]ncc2c1	3	0	2	-3	.	.
Cc1cc(C)cc(NC(=O)c2cccc(NC(=O)c3ccco3)c2)c1	2	-24*	-2	-4	-25	.
Cc1noc(C)c1NC(=O)Nc1ccc2c(c1)C(=O)N([C@H](C)CO)C[C@@H](C)[C@@H](CN(C)C(=O)Nc1ccc3c(c1)OCO3)OCCCC[C@@H](C)O2	0	-41*	-1	.	.	?	HepG2 cytotox=18
CO[C@H]1CN(C)C(=O)c2cc(NC(=O)C3CCC3)ccc2OC[C@@H](C)N(Cc2ccc(F)cc2)C[C@@H]1C	0	1	1	.	.	.
C[C@H]1CN([C@@H](C)CO)C(=O)Cc2cc(NC(=O)C3CCCCC3)ccc2O[C@H]1CN(C)S(=O)(=O)c1cn(C)cn1	1	2	-2	.	.	.
CC(=O)N(C)C[C@H]1Oc2ncc(C#Cc3ccccn3)cc2C(=O)N([C@@H](C)CO)C[C@H]1C	-4	6	-1	.	.	.
CN(Cc1ccc(Cl)cc1Cl)C(=O)c1cccc(S(=O)(=O)N2CCN(c3ccccc3)CC2)c1	-1	3	1	-7	.	.
CS(=O)(=O)N1C[C@@H]2C(c3ccc(Br)cc3)[C@H](C1)N2CC(F)(F)F (stereo partly drawn)	.	3	.	.	.	.
SMILES	F508del corr	rRNA inh HTS	Cneo AK release	CaV13 FRET inh	AID977621	AID977628	others
COc1ccc2c3c(n(C)c2c1)[C@@H](CO)N(C(=O)CC1CC1)CC31CN(C(=O)C2CCC2)C1	0	-2	.	.	.	.
C=CCN(c1ccccc1)S(=O)(=O)c1ccc(Cl)c(C(=O)OCC(=O)NCCCN2CCCC2=O)c1	-1	-23*	-7	13	1.1	.
CCOC(=O)c1csc(-c2sccc2Br)n1	1	-27*	.	-5	.	.
Cc1ccc(NC(=O)c2ccc(=O)[nH]n2)cc1S(=O)(=O)Nc1ccccc1Cl	-9	.	1	-21	.	.
COc1ccc(S(=O)(=O)N(C)C[C@H]2Oc3ccc(NC(=O)CCCN(C)C)cc3CC(=O)N([C@@H](C)CO)C[C@@H]2C)cc1	-1	4	0	.	.	.
C[C@@H]1CN([C@H](C)CO)C(=O)c2cc(NC(=O)Cn3cnnn3)ccc2O[C@H]1CN(C)S(=O)(=O)c1ccc(Cl)cc1	-3	1	.	.	.	.
CC(C)(C)c1ccc(S(=O)(=O)NCC2CCCO2)cc1 (stereo not drawn)	2	-10	5	-9	.	.
CN(C)CCCNC(=O)C[C@H]1CC[C@H]2[C@H](COc3ccc(NC(=O)c4cccc(F)c4)cc3C(=O)N2C)O1	1	2	2	.	.	.
CCC1(C)Cc2c(sc3nc(SC)nc(NCCN(C)C)c23)CO1 (stereo not drawn)	.	.	-1	-4	.	.

Source: PubChem BioAssay (Broad Institute)
